# B1: NELF-E aptamer (parent)
# chain: CCCAACGACUGCCGAGCGAGAUUACGCUUGAGCGCCCCACUGAGGAUGCCCACGGGCGAUUGGGGCACGG
# Variants of: B1
# Assay: HiTS-RAP
# Conditions: with NELF-E (Drosophila)
# Summary of the method: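 Aptamer DNA templates bearing a T7 promoter and a ter site were sequenced on an Illumina GAIIx flowcell. T7 RNA polymerase then transcribed them in situ, and GST-Tus halted transcription over 30 minutes at 37°C. After a 30-minute room-temperature equilibration with NELF-E-mOrange at 0.064 to 1000 nM in HEPES binding buffer, clusters were imaged, using only the first binding curve. Intensities normalised to sequencing intensity were averaged per sequence and fitted with weighted Hill fits to give Kd, retaining only fits whose variance stayed under 1,000,000.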
row,Variant,Kd [nM]
1,CCCAACGACUGCCGAGCGAGAUUACGCUUGAGCGCCCCACUGAGGAUGUCCACGGGCGAUUGGGGCACGG [C49U],19.5
2,CCCAACGACGGCCGAGCGAGAUUACGCUUGAGCGCCCCACUGAGGAUGCCCACGGACGAUUGGGGCACGG [U10G G56A],9.45
3,CCCAACGACUGCCGAGCGAGAUGACGCUUGAGCGCCCCACUGAGGAUGCCCACGGGCGAUUGGGGCUCGG [U23G A67U],7.58
4,CCCAACUACUGCCGAGCGAGAUUACGUUUGAGCGCCCCACUGAGGAUGCCCACGGGCGAUUGGGGCACGG [G7U C27U],5.11
5,CCCAAAGACUGCCGAGCGAGAUUACGCUGGAGCGCCCCACUGAGGAUGCCCACGGGCGAUUGGGGCACGG [C6A U29G],6.91
6,CCCAGCGACUGCCGAGCGAGAUUACGCUUGAGCGCCCCACUGAGGAUGCCCACGGGCGAUUGGAGCACGG [A5G G64A],8.07
7,CCCAACGGCUGCCGAGCGAGAUUACGCUUGAGCGCCCCACUGAGGAUGCCCACGGGCGAUUGGGGCGCGG [A8G A67G],6.62
8,CCCAACGAGUGCCAAGCGAGAUUACGCUUGAGCGCCCCACUGAGGAUGCCCACGGGCGAUUGGGGCACGG [C9G G14A],6.55
9,CCCAAUGACUGCCGAGCGAGAUUACGCUUGAGCGCCCCACUGAGGAUGCCCACAGGCGAUUGGGGCACGG [C6U G54A],14.5
10,CCCUACGACUUCCGAGCGAGAUUACGCUUGAGCGCCCCACUGAGGAUGCCCACGGGCGAUUGGGGCACGG [A4U G11U],6.41
11,CCCAACUACUGCCGAGCGAGAUUGCGCUUGAGCGCCCCACUGAGGAUGCCCACGGGCGAUUGGGGCACGG [G7U A24G],6.71
12,CCCAACGACUGGCGAGCGAGAUUACGCUUGAGCGCCCCACUGGGGAUGCCCACGGGCGAUUGGGGCACGG [C12G A43G],26.1
13,CCCAACGACUGCCUAGCGAGAUUACGCUUGGGCGCCCCACUGAGGAUGCCCACGGGCGAUUGGGGCACGG [G14U A31G],7.27
14,CCCAACGACUGCCGAGGGAGAUUACGCUUGAGCGCCCCGCUGAGGAUGCCCACGGGCGAUUGGGGCACGG [C17G A39G],8.44
15,CCCAACGACUGCCGAGCGAGAUGACGCUUGAGCGCCCCAUUGAGGAUGCCCACGGGCGAUUGGGGCACGG [U23G C40U],135
16,CCCAACGACUGGCGAGCGAGAUUACGCCUGAGCGCCCCACUGAGGAUGCCCACGGGCGAUUGGGGCACGG [C12G U28C],8.42
17,CCCAACGACUGCCGAGCGAGAGUACGCUUGAGCGCCCUACUGAGGAUGCCCACGGGCGAUUGGGGCACGG [U22G C38U],8.32
18,CCCAACUACUGCCGAGCGAGAUUACGCUUGAGCGCCCCUCUGAGGAUGCCCACGGGCGAUUGGGGCACGG [G7U A39U],26.9
19,CCCAUCGACUGCCGAGCGAGAUUACGCUUGAACGCCCCACUGAGGAUGCCCACGGGCGAUUGGGGCACGG [A5U G32A],4.34
20,CCCAACUACUGCCGAGCGAGAUUACGCUUGAGCGCCCCAUUGAGGAUGCCCACGGGCGAUUGGGGCACGG [G7U C40U],80.4
21,CCCAACGUCUGCCGAGCGAGAUUACGCUUGAGCGCCCCACUGAGGAUGCCCGCGGGCGAUUGGGGCACGG [A8U A52G],5.67
22,CCCAUCGACUGCCGAGCGAGAUUACGCUUGAGCGCCACACUGAGGAUGCCCACGGGCGAUUGGGGCACGG [A5U C37A],14.8
23,CCCAACGACUGCCUAGCGAGAUUACGCUUGAGCGCCCCAUUGAGGAUGCCCACGGGCGAUUGGGGCACGG [G14U C40U],53.4
24,CCCAACGACUGCCGAGCGAGAUUACGCUUGAGCGCCCCACUGAGGAUGCCCACGGGCGAUUGGAGCUCGG [G64A A67U],35.5
25,CCCAACGACUGCCGAGCGAGAUUACACUUGAGCGCCCCACUGAGGAUGCCCACGGGUGAUUGGGGCACGG [G26A C57U],6.13
26,CCCAACGACUGCCGAGCGAGAUGACGCUUGAGCUCCCCACUGAGGAUGCCCACGGGCGAUUGGGGCACGG [U23G G34U],5.63

row,Variant,Kd [nM]
1,CCCAACGACUGCCGAGCGAGAUGACGCUUGAGCGCCCCACUGAGGAUGCCCACGGGCGAAUGGGGCACGG [U23G U60A],12.9
2,CCCAACGACUGCGGAGCGAGAUUACGCUUGAGCGCCCCACUGAGGAUGCCCACGGGCGAUUGGGGCACGG [C13G],4.88
3,CCCAACGCGUGCCGAGCGAGAUUACGCUUGAGCGCCCCACUGAGGAUGCCCACGGGCGAUUGGGGCACGG [A8C C9G],7.53
4,CCCAACGACUGCCGAGGGAGAUUACGCUUGAGCGCCCCACUGAGGAUGCCCACGGGCGAUUAGGGCACGG [C17G G62A],28.8
5,CCCAACGACUGCCGAGCGAAAUGACGCUUGAGCGCCCCACUGAGGAUGCCCACGGGCGAUUGGGGCACGG [G20A U23G],5.94
6,CCCGACGACUGCCGAGCGAGAUUACGCUUGAGCGCCCCACUGAGGAUGCCCACGGGCUAUUGGGGCACGG [A4G G58U],13.2
7,CCCAACGACUGCCGAGCGAGAUUACGCUGGAGCGCCCCACUGAGGAUGCCCGCGGGCGAUUGGGGCACGG [U29G A52G],4.39
8,CCCAACGACUGCCGAACGAGAUUACGCUUGAGCGCCCCACGGAGGAUGCCCACGGGCGAUUGGGGCACGG [G16A U41G],6.55
9,CCCGACGACUGCCGAGCGAGAUUACGCUUGAGCGCCCCUCUGAGGAUGCCCACGGGCGAUUGGGGCACGG [A4G A39U],25.9
10,CCCAACGACUGCCGAGCGAGAGUACGCUUGAGCGCCCCACUGAGGAUGCCCACGGGCGAUAGGGGCACGG [U22G U61A],29.9
11,CCCAACGACUGCCGAGCGAGGUUACGCUUGAGCGCCCCACUGAGGGUGCCCACGGGCGAUUGGGGCACGG [A21G A46G],39.1
12,CCCAACGACUUCCGAGCGAGAUUACGCUUGAGCGCCCCACUGAGGAUGCCCACGGGCGAUUGGGGCGCGG [G11U A67G],6.41
13,CCCAACGACUGCCGAGCGAGAUUACGCUUGAGCGGCCCACUGAGGAUGCCCACGGGCGAUUGGGGCACGG [C35G],6.51
14,CCCAACGUCUGCCGAGCGAGAUUACGCUUGAGCGCCCCACCGAGGAUGCCCACGGGCGAUUGGGGCACGG [A8U U41C],85.6
15,CCCAACGACUGCCGAGCGAGAUUACGCUUGAGCGCCCCACUGAAGAUGCCCACGGGCGAUUGGGGCACGG [G44A],42.3
16,CCCAACGACUGCCGAGCGAGAUUGCGCUUGAGCGCCCCAGUGAGGAUGCCCACGGGCGAUUGGGGCACGG [A24G C40G],6.34
17,CCCACCGACUGCCGAGCGAGAUUACGCUUGAGCGCCCCACGGAGGAUGCCCACGGGCGAUUGGGGCACGG [A5C U41G],7.61
18,CCCAACGACUGCCGAGCGAGAGUACGCUUGAGCGCCCCACUGAGGAUGCCUACGGGCGAUUGGGGCACGG [U22G C51U],7.12
19,CCCAACGACUGCCGAGCGAGAUUACGCUGGAGCGCCCCACUGAGGAUGCCCACGGGCGAUUGGGUCACGG [U29G G65U],6.57
20,CCCAACGACUGCCGAGCGAGAUUACGCUGGAGCGCCCCACUGAGGAUGCCCACGGGCGAUUGGGGCUCGG [U29G A67U],6.79
21,CCCAACGACUGCCGAGCGAGAGUACGCUUGAGCGCCCCACAGAGGAUGCCCACGGGCGAUUGGGGCACGG [U22G U41A],81.8
22,CCCAACGACUGCGGAGCGAGAUUACGCUUGAGCGCCCCACUGGGGAUGCCCACGGGCGAUUGGGGCACGG [C13G A43G],15.3
23,CCCAACGAUUGCCGAGCGAUAUUACGCUUGAGCGCCCCACUGAGGAUGCCCACGGGCGAUUGGGGCACGG [C9U G20U],7.82
24,CCCAACGACUGUCUAGCGAGAUUACGCUUGAGCGCCCCACUGAGGAUGCCCACGGGCGAUUGGGGCACGG [C12U G14U],8.16
25,CCCAACGACUGCCGAGCGAGAGUACGCUUGAGCGCCCCACUGAGGAUGCCCACGGGCGUUUGGGGCACGG [U22G A59U],97.1
26,CCCAACGACUGGCGAGCGAGAUUACGCUCGAGCGCCCCACUGAGGAUGCCCACGGGCGAUUGGGGCACGG [C12G U29C],6.33

row,Variant,Kd [nM]
1,CCCAACGACGGCCGAGCGAGAUUACGCUUGAGCGCCCCACUGAGGAUGCCCACGGGCGAUUGGGGCCCGG [U10G A67C],5.03
2,CCCAACGACUGCCGAGCGAGAUUGCGCUUGAGCGCCCCACUGAGGAUGCCCUCGGGCGAUUGGGGCACGG [A24G A52U],14.2
3,CCCAACGACUGCCGAGCGAGAUUACGCUGGAGCGCCGCACUGAGGAUGCCCACGGGCGAUUGGGGCACGG [U29G C37G],8.38
4,CCCAACGACUGCCAAGCGAGAUUGCGCUUGAGCGCCCCACUGAGGAUGCCCACGGGCGAUUGGGGCACGG [G14A A24G],5.71
5,CCCAACUACUGCUGAGCGAGAUUACGCUUGAGCGCCCCACUGAGGAUGCCCACGGGCGAUUGGGGCACGG [G7U C13U],5.75
6,CCCAACGACUGCCGAGCGAGAUUACGCUGGAGCGCCCCACUGAGGUUGCCCACGGGCGAUUGGGGCACGG [U29G A46U],77.8
7,CCCAUCGACUGCCGAGCGAGAUUACGCUUGAGCACCCCACUGAGGAUGCCCACGGGCGAUUGGGGCACGG [A5U G34A],5.54
8,CCCAACGACUGCGGAGCGAGAUCACGCUUGAGCGCCCCACUGAGGAUGCCCACGGGCGAUUGGGGCACGG [C13G U23C],5.7
9,CCCAACGACUGCCGAUCGAGAUUACGCUUGAGCGCCCCACUAAGGAUGCCCACGGGCGAUUGGGGCACGG [G16U G42A],36.6
10,CCCAACUACUGCCGAGCGAGAUUACGCUUGAGCGCCCCACGGAGGAUGCCCACGGGCGAUUGGGGCACGG [G7U U41G],6.05
11,CCCAACGAGUGCCGAGCGAGAUUACGCUUGAGCGUCCCACUGAGGAUGCCCACGGGCGAUUGGGGCACGG [C9G C35U],14.3
12,CCCAACGAGUGCCGAGCGAGGUUACGCUUGAGCGCCCCACUGAGGAUGCCCACGGGCGAUUGGGGCACGG [C9G A21G],6.86
13,CCCAACGACUGCCGAGCGAGAGUAUGCUUGAGCGCCCCACUGAGGAUGCCCACGGGCGAUUGGGGCACGG [U22G C25U],6.29
14,CCCGACGACUGCCGAGCGAGAUUACGCUUGAGCGUCCCACUGAGGAUGCCCACGGGCGAUUGGGGCACGG [A4G C35U],13.5
15,CCCAACGACAGGCGAGCGAGAUUACGCUUGAGCGCCCCACUGAGGAUGCCCACGGGCGAUUGGGGCACGG [U10A C12G],6.47
16,CCCAACGACUGCCGUGCGAUAUUACGCUUGAGCGCCCCACUGAGGAUGCCCACGGGCGAUUGGGGCACGG [A15U G20U],7.81
17,CCCAACGACUGCCGAGCGAGAGUACGCUUGAGCGCGCCACUGAGGAUGCCCACGGGCGAUUGGGGCACGG [U22G C36G],7.35
18,CCCAACGACUGCCGAGCGAGAUGACGCUUGAGCGUCCCACUGAGGAUGCCCACGGGCGAUUGGGGCACGG [U23G C35U],11.5
19,CCCAACGAGUGCCGAGCGAGACUACGCUUGAGCGCCCCACUGAGGAUGCCCACGGGCGAUUGGGGCACGG [C9G U22C],6.33
20,CCCAACGACUGCCGAGCGAGAUUGCGCUUUAGCGCCCCACUGAGGAUGCCCACGGGCGAUUGGGGCACGG [A24G G30U],7.16
21,CCCAACGACUGCCGAGCGAGGUUACGCUUGAGCGCCCCACUGAGGAUGCCCACGGGCGUUUGGGGCACGG [A21G A59U],73
22,CCCAACGACUGCCGAGCUAGAUUACGCUUGAGCGCCCCACUGAGGAUGCCCACGGGCGAUUGGGGCACGG [G18U],5.57
23,CCCAACUACUGCCGAGCGAGAUUACGCUUGAGCGCCCCACUUAGGAUGCCCACGGGCGAUUGGGGCACGG [G7U G42U],17.4
24,CCCAACGACUGCCGAUCGAGAUUACGCUUGAGCGCCCCACUGAGGAUGCCCACGGGCGAUUGAGGCACGG [G16U G63A],15.2
25,CCCAACGUUUGCCGAGCGAGAUUACGCUUGAGCGCCCCACUGAGGAUGCCCACGGGCGAUUGGGGCACGG [A8U C9U],6.55
